ChEMBL document CHEMBL1123708, “Resolved cis- and trans-2-amino-5-methoxy-1-methyltetralins: central dopamine receptor agonists and antagonists” (1987)
Active and inactive are the calls of the source. No cut-off for these calls is given here.

Columns and labels:
[1] = biological target: T1, Dopamine receptor (Rattus norvegicus) (UniProt P25115+P19020+P30729+P18901+P61169); experiment: In vivo displacement of DiPr-5,6-ADTN from Dopamine receptors in rat striatum; format: organism-based
[2] = biological target: T1, Dopamine receptor (Rattus norvegicus); experiment: Ability to displace the Dopamine receptor agonist DiPr-5,6-ADTN from rat striatal binding sites in vivo at a dose of 52 umol/kg by subcutaneous administration; format: organism-based
[3] = biological target: T1, Dopamine receptor (Rattus norvegicus); experiment: Ability to displace the Dopamine receptor agonist DiPr-5,6-ADTN from rat striatal binding sites in vivo at a dose of 13 umol/kg by subcutaneous administration; format: organism-based
[4] = system: Rattus norvegicus; experiment: Change in rectal temperature induced by DiPr-5,6-ADTN at a dose of 3.2 umol/kg of compound by subcutaneous administration; format: functional
How it was run: (§1)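 Rats received DiPr-5,6-ADTN (0.25 μmol/kg sc) 100 min and test compound sc 40 min before death. Rectal temperature change (°C) was recorded between 60 and 100 min after DiPr-5,6-ADTN. Values are mean ± SEM, n = 4, with Student's t test vs DiPr-5,6-ADTN alone.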

[5] = system: Rattus norvegicus; experiment: ((+)-UH-232) induced locomotor stimulation was determined in non pretreated rats at a dose of 13 umol/kg by subcutaneous administration; format: functional
[6] = system: Rattus norvegicus; experiment: ((+)-UH-232) induced locomotor stimulation was determined in non pretreated rats at a dose of 52 umol/kg by subcutaneous administration; format: functional
[7] = system: Rattus norvegicus; experiment: In vivo DOPA accumulation in non pre-treated rat limbic system following s.c. administration.; format: functional; settings: sc
How it was run: (§2)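 Rats without pretreatment received test drug sc 65 min and NSD 1015 (100 mg/kg ip) 30 min before death, with saline controls. DOPA was measured in limbic or striatal tissue. Dose for half-maximal change was estimated from 4-5-dose curves (n = 3-5), maximal level as % of control.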

[8] = system: Rattus norvegicus; experiment: In vivo DOPA accumulation in non pre-treated rat striatal system following s.c. administration.; format: functional; settings: sc; how it was run: as §2
[9] = system: Rattus norvegicus; experiment: Induced locomotor stimulation was determined in non pretreated rats at a dose of 3.2 umol/kg by subcutaneous administration; format: functional
How it was run: (§3)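 Untreated rats received test drug sc 5 min before a 30-min session in photocell motility meters, with accumulated counts recorded. Activity is expressed as percent of saline controls, mean ± SEM, n = 3-5. Gross behaviour was observed through a semitransparent mirror. Differences from saline controls were assessed by Student's t test.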

[10] = system: Rattus norvegicus; experiment: Locomotory activity was determined in non pretreated rats at a dose of 52 umol/kg by subcutaneous administration; format: functional; how it was run: as §3
[11] = system: Rattus norvegicus; experiment: Locomotory activity was determined in non pretreated rats at a dose of 3.2 umol/kg by subcutaneous administration; format: functional; how it was run: as §3
[12] = system: Rattus norvegicus; experiment: Change in rectal temperature induced by DiPr-5,6-ADTN at a dose of 52 umol/kg of compound by subcutaneous administration; format: functional; how it was run: as §1
[13] = system: Rattus norvegicus; experiment: Change in rectal temperature induced by DiPr-5,6-ADTN at a dose of 13 subcutaneous administration; format: functional; how it was run: as §1
[14] = system: Rattus norvegicus; experiment: Change in rectal temperature induced by DiPr-5,6-ADTN at a dose of 2.7 umol/kg of compound by subcutaneous administration; format: functional
How it was run: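 Rats received DiPr-5,6-ADTN at 0.25 μmol/kg sc, then the test compound sc (tested range 2.7–204 μmol/kg) 60 min later. Rectal temperature change was measured between 60 and 100 min after DiPr-5,6-ADTN. Values are mean ± SEM, n = 4, compared with DiPr-5,6-ADTN-only controls by Student's t test.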

[15] = system: Rattus norvegicus; experiment: In vivo DOPA accumulation in reserpine pretreated rat limbic system after 1.4 umol/kg ip; I denotes inactive; format: functional, organism-based
[16] = system: Rattus norvegicus; experiment: In vivo DOPA accumulation in reserpine pretreated rat striatum system after 1.4 umol/kg ip; I denotes inactive; format: functional, organism-based
[17] = system: Rattus norvegicus; experiment: Locomotory activity was determined in non pretreated rats at a dose of 2.7 umol/kg by intraperitoneal administration
[18] = system: Rattus norvegicus; experiment: Change in rectal temperature induced by DiPr-5,6-ADTN at a dose of 22 umol/kg of compound by subcutaneous administration; format: functional; how it was run: as §1
[19] = system: Rattus norvegicus; experiment: Change in rectal temperature induced by DiPr-5,6-ADTN at a dose of 45 umol/kg of compound by subcutaneous administration; format: functional; how it was run: as §1
[20] = system: Rattus norvegicus; experiment: In vivo DOPA accumulation in non pretreated rat limbic system by subcutaneous administration; I denotes inactive; format: functional, organism-based; how it was run: as §2
[21] = system: Rattus norvegicus; experiment: In vivo DOPA accumulation in non pretreated rat striatum system by subcutaneous administration; I denotes inactive; format: functional, organism-based; how it was run: as §2
[22] = system: Rattus norvegicus; experiment: In vivo DOPA accumulation in reserpine pretreated rat limbic system by subcutaneous administration; format: functional; settings: sc
How it was run: (§4)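 Rats received reserpine (5 mg/kg sc) 18 h, test drug sc 60 min and NSD 1015 (100 mg/kg ip) 30 min before death, with saline controls. Limbic or striatal DOPA was measured. Dose for half-maximal decrease was estimated from 4-7-dose curves (n = 3-5), minimal level as % of control.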

[23] = system: Rattus norvegicus; experiment: In vivo DOPA accumulation in reserpine pretreated rat striatum system by subcutaneous administration; format: functional; settings: sc; how it was run: as §4
[24] = system: Rattus norvegicus; experiment: Locomotory activity was determined in non pretreated rats at a dose of 52 umol/kg by subcutaneous administration; I denotes inactive; format: functional; how it was run: as §3
[25] = system: Rattus norvegicus; experiment: Locomotory activity was determined in reserpine pretreated rats at a dose of 204 umol/kg by subcutaneous administration. Value is the accumulation counts/30 min; format: functional
How it was run: (§5)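 Rats were given reserpine 5 mg/kg sc 18 h beforehand, then test drug sc immediately before the activity session. Motor activity was recorded by photocells in motility meters as accumulated counts over 30 min, mean ± SEM, n = 3-4. Gross behaviour was watched for signs of stimulation. Reserpine-only controls were included.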

[26] = system: Rattus norvegicus; experiment: Locomotory activity was determined in non pretreated rats at a dose of 3.2 umol/kg by subcutaneous administration; I denotes inactive; format: functional, organism-based; how it was run: as §3
[27] = biological target: T1, Dopamine receptor (Rattus norvegicus); settings: 22 uM
[28] = biological target: T1, Dopamine receptor (Rattus norvegicus); settings: 45 uM
[29] = system: Rattus norvegicus; experiment: Locomotory activity was determined in reserpine pretreated rats at a dose of 3.2 umol/kg by subcutaneous administration. Value is the accumulation counts/30 min; format: functional; how it was run: as §5
[30] = system: Rattus norvegicus; experiment: Locomotory activity was determined in non pretreated rats at a dose of 0.32 umol/kg by subcutaneous administration; format: functional; how it was run: as §3
[31] = biological target: T1, Dopamine receptor (Rattus norvegicus); experiment: Ability to displace the Dopamine receptor agonist DiPr-5,6-ADTN from rat striatal binding sites in vivo at a dose of 52 uM/kg by subcutaneous administration; format: organism-based
[32] = system: Rattus norvegicus; experiment: ((+)-UH-232) induced locomotor stimulation was determined in non pretreated rats at a dose of 3.2 umol/kg by subcutaneous administration; format: functional
[33] = system: Rattus norvegicus; experiment: Change in rectal temperature induced by DiPr-5,6-ADTN at a dose of 204 umol/kg of compound by subcutaneous administration; format: functional; how it was run: as §1
[34] = system: Rattus norvegicus; experiment: Induced locomotor stimulation in non pre-treated rats by 13 umol/kg s.c. administration.; format: functional
[35] = system: Rattus norvegicus; experiment: Induced locomotor stimulation was determined in non pretreated rats at a dose of 204 umol/kg by subcutaneous administration; format: functional
[36] = system: Rattus norvegicus; experiment: Induced locomotor stimulation was determined in non pretreated rats at a dose of 52 uM/kg by subcutaneous administration; format: functional; how it was run: as §3
[37] = system: Rattus norvegicus; experiment: In vivo DOPA accumulation in reserpine pretreated rat limbic system by subcutaneous administration; I denotes inactive; format: functional, organism-based; how it was run: as §4
[38] = system: Rattus norvegicus; experiment: In vivo DOPA accumulation in reserpine pretreated rat striatum system by subcutaneous administration; I denotes inactive; format: functional, organism-based; how it was run: as §4
[39] = system: Rattus norvegicus; experiment: Locomotory activity was determined in reserpine pretreated rats at a dose of 52 umol/kg by subcutaneous administration. Value is the accumulation counts/30 min; format: functional; how it was run: as §5
[40] = system: Rattus norvegicus; experiment: Induced locomotor stimulation in non pre-treated rats by 52 umol/kg s.c. administration.; format: functional
[41] = system: Rattus norvegicus; experiment: Change in rectal temperature induced by DiPr-5,6-ADTN at a dose of 13 umol/kg of compound by subcutaneous administration; format: functional; how it was run: as §1
[42] = biological target: T1, Dopamine receptor (Rattus norvegicus); settings: 13 uM
[43] = biological target: T1, Dopamine receptor (Rattus norvegicus); settings: 204 uM

With `COc1cccc2c1CC[C@@H](N(C)C)[C@H]2C` the Binding [1] was 60%, the Binding [2] was 14% and the Binding [3] was 40%. The Temperature [4] was -0.15 °C, the Activity [5] was 15% and the Activity [6] was 8%. The ED50 [7] was 2.2 µmol/kg, the ED50 [8] was 2.9 µmol/kg and the Activity [9] was 62%. For the same compound, the Activity [10] was 9%, the Activity [11] was 100% and the Temperature [12] was 0.28 °C. The Temperature [13] was 1.6 °C.

With `O=C(CCCN1CCC(O)(c2ccc(Cl)cc2)CC1)c1ccc(F)cc1` [HALOPERIDOL] the Body temp change [14] was 1.34 °C, the ED50 [7] was 0.19 µmol/kg and the ED50 [8] was 0.19 µmol/kg. The ED50 [15] was “inactive”, the ED50 [16] was “inactive” and the Activity [17] was 3%.

For `CCCN(CCC)[C@H]1CCc2c(OC)cccc2[C@H]1C`, the Body temp change [18] was 0.12 °C, the Body temp change [19] was 0.5 °C and the ED50 [20] was “inactive”. For the same compound, the ED50 [21] was “inactive”, the ED50 [22] was 5.5 µmol/kg and the ED50 [23] was 5.8 µmol/kg. The Activity [24] was “inactive”, the Activity [25] was 8 counts/30 min and the Activity [26] was “inactive”. For the same compound, the Binding [27] was 106% and the Binding [28] was 94%.

Work on `CN1CCc2cccc3c2[C@H]1Cc1ccc(O)c(O)c1-3` [APOMORPHINE] yielded an ED50 [22] of 0.041 µmol/kg, an ED50 [23] of 0.044 µmol/kg and an Activity [29] of 366 counts/30 min. The Activity [30] was 52% and the Activity [11] was 277%.

With `CCCN(CCC)[C@@H]1CCc2c(OC)cccc2[C@@H]1C` the Binding [1] was 83%, the Binding [31] was 34% and the Body temp change [4] was -0.03 °C. It also gave an Activity [32] of 105%, a Body temp change [33] of 0.45 °C and an ED50 [7] of 12.8 µmol/kg. It also gave an ED50 [8] of 9.6 µmol/kg, an Activity [34] of 78% and an Activity [35] of 22%. For the same compound, the Activity [36] was 24%, the ED50 [37] was “inactive” and the ED50 [38] was “inactive”. The Activity [39] was 4 counts/30 min, the Activity [11] was 152% and the Activity [40] was 70%. For the same compound, the Body temp change [12] was 0.45 °C, the Body temp change [41] was 1.4 °C and the Binding [42] was 61%. For the same compound, the Binding [43] was 31%.
